Measurements taken from ChEMBL document CHEMBL1150225, “Cytotoxic cholestane glycosides from the bulbs of Ornithogalum saundersiae” (J Nat Prod, 2001).
pIC50: −log10 of the molar value.

Assays:
M14 = assay: Cytotoxicity against human M14 cells; type: functional
SK-MEL-2 = assay: Cytotoxicity against human SK-MEL-2 cells; type: functional
SK-MEL-28 = assay: Cytotoxicity against human SK-MEL-28 cells; type: functional
SK-MEL-5 = assay: Cytotoxicity against human SK-MEL-5 cells; type: functional
UACC-62 = assay: Cytotoxicity against human UACC62 cells; type: functional
IGROV-1 = assay: Cytotoxicity against human IGROV1 cells; type: functional
OVCAR-4 = assay: Cytotoxicity against human OVCAR4 cells; type: functional
OVCAR-5 = assay: Cytotoxicity against human OVCAR5 cells; type: functional
SK-OV-3 = assay: Cytotoxicity against human SKOV3 cells; type: functional
786-0 = assay: Cytotoxicity against human 786-0 cells; type: functional
A498 = assay: Cytotoxicity against human A498 cells; type: functional
ACHN = assay: Cytotoxicity against human ACHN cells; type: functional
CAKI-1 = assay: Cytotoxicity against human Caki1 cells; type: functional
TK-10 = assay: Cytotoxicity against human TK10 cells; type: functional
UO-31 = assay: Cytotoxicity against human UO31 cells; type: functional
PC-3 = assay: Cytotoxicity against human PC3 cells; type: functional
DU-145 = assay: Cytotoxicity against human DU145 cells; type: functional
MCF7 = assay: Cytotoxicity against human MCF7 cells; type: functional
[1] = Cytotoxicity against human MCF7/ADR cells; type: functional; conditions: NCI/ADR-RES
MDA-MB-231 = assay: Cytotoxicity against human MDA-MB-231 cells; type: functional
[2] = Cytotoxicity against human Hs 578T cells; type: functional
MDA-N = assay: Cytotoxicity against human MDA-N cells; type: functional
BT-549 = assay: Cytotoxicity against human BT549 cells; type: functional
T47D = assay: Cytotoxicity against human T47D cells; type: functional
HL-60 = assay: Cytotoxicity against human HL60 cells after 72 hrs by MTT assay; type: functional, cell-based; conditions: HL-60, 72 h
Procedure, shortened: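 HL-60 leukemia cells kept in RPMI 1640 with 10% fetal bovine serum, L-glutamine, 100 units/mL penicillin and 100 μg/mL streptomycin. Cells at 3 × 10^4 cells/mL exposed continuously to compound for 72 h. Growth read by MTT reduction. IC50 (50% inhibition) calculated from each compound's dose–response curve.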

SR = assay: Cytotoxicity against human SR cells; type: functional
A549 = assay: Cytotoxicity against human A549 cells; type: functional
EKVX = assay: Cytotoxicity against human EKVX cells; type: functional
HOP-92 = assay: Cytotoxicity against human HOP92 cells; type: functional
NCI-H23 = assay: Cytotoxicity against human NCI-H23 cells; type: functional
NCI-H322M = assay: Cytotoxicity against human NCI-H322M cells; type: functional
NCI-H460 = assay: Cytotoxicity against human NCI-H460 cells; type: functional
COLO 205 = assay: Cytotoxicity against human COLO205 cells; type: functional
HCC 2998 = assay: Cytotoxicity against human HCC2998 cells; type: functional
HCT-116 = assay: Cytotoxicity against human HCT116 cells; type: functional
HCT-15 = assay: Cytotoxicity against human HCT15 cells; type: functional
KM12 = assay: Cytotoxicity against human KM12 cells; type: functional
SW-620 = assay: Cytotoxicity against human SW620 cells; type: functional
SF-268 = assay: Cytotoxicity against human SF268 cells; type: functional
SF-539 = assay: Cytotoxicity against human SF539 cells; type: functional
SNB-19 = assay: Cytotoxicity against human SNB19 cells; type: functional
SNB-75 = assay: Cytotoxicity against human SNB75 cells; type: functional
LOX IMVI = assay: Cytotoxicity against human LOXIMVI cells; type: functional
[3] = read-out: pLC50 (the source's name) (converted)

COc1ccc(C(=O)O[C@H]2[C@H](O[C@@H]3[C@@H](OC(C)=O)[C@H](O[C@H]4C[C@H]5[C@@H]6CC=C7C[C@@H](O)CC[C@]7(C)[C@H]6CC[C@]5(C)[C@@]4(O)[C@H](C)C(=O)CCC(C)C)OC[C@@H]3O)OC[C@@H](O)[C@@H]2O)cc1
GI50 (M14): 0.269 nM
CC50 (M14; [3]): 51.3 nM
TGI (M14; read-out: pTGI (converted)): 0.955 nM
GI50 (SK-MEL-2): 0.347 nM
CC50 (SK-MEL-2; [3]): 5500 nM
TGI (SK-MEL-2; read-out: pTGI (converted)): 17 nM
GI50 (SK-MEL-28): 0.182 nM
CC50 (SK-MEL-28; [3]): 25.7 nM
TGI (SK-MEL-28; read-out: pTGI (converted)): 1.1 nM
GI50 (SK-MEL-5): 0.759 nM
CC50 (SK-MEL-5; [3]): 282 nM
TGI (SK-MEL-5; read-out: pTGI (converted)): 43.6 nM
GI50 (UACC-62): 0.309 nM
CC50 (UACC-62; [3]): 3.63 nM
TGI (UACC-62; read-out: pTGI (converted)): 1.29 nM
GI50 (IGROV-1): 1.51 nM
CC50 (IGROV-1; [3]): 6920 nM
TGI (IGROV-1; read-out: pTGI (converted)): 1910 nM
GI50 (OVCAR-4): 3.63 nM
CC50 (OVCAR-4; [3]): 5750 nM
TGI (OVCAR-4; read-out: pTGI (converted)): 2190 nM
GI50 (OVCAR-5): 50.1 nM
CC50 (OVCAR-5; [3]): 5890 nM
TGI (OVCAR-5; read-out: pTGI (converted)): 2000 nM
GI50 (SK-OV-3): 3.98 nM
CC50 (SK-OV-3; [3]): 10000 nM
TGI (SK-OV-3; read-out: pTGI (converted)): 1200 nM
GI50 (786-0): 0.0617 nM
CC50 (786-0; [3]): 3470 nM
TGI (786-0; read-out: pTGI (converted)): 1200 nM
GI50 (A498): 0.24 nM
CC50 (A498; [3]): 141 nM
TGI (A498; read-out: pTGI (converted)): 2.19 nM
GI50 (ACHN): 7.94 nM
CC50 (ACHN; [3]): 7240 nM
TGI (ACHN; read-out: pTGI (converted)): 2190 nM
GI50 (CAKI-1): 1.7 nM
CC50 (CAKI-1; [3]): 871 nM
TGI (CAKI-1; read-out: pTGI (converted)): 49 nM
GI50 (TK-10): 77.6 nM
CC50 (TK-10; [3]): 8910 nM
TGI (TK-10; read-out: pTGI (converted)): 1910 nM
GI50 (UO-31): 0.617 nM
CC50 (UO-31; [3]): 30.2 nM
TGI (UO-31; read-out: pTGI (converted)): 1.41 nM
GI50 (PC-3): 0.209 nM
CC50 (PC-3; [3]): 389 nM
TGI (PC-3; read-out: pTGI (converted)): 1.58 nM
GI50 (DU-145): 3.71 nM
CC50 (DU-145; [3]): 4270 nM
TGI (DU-145; read-out: pTGI (converted)): 1510 nM
GI50 (MCF7): 0.813 nM
CC50 (MCF7; [3]): 3630 nM
TGI (MCF7; read-out: pTGI (converted)): 1200 nM
GI50 [1]: 24 nM
CC50 [1, 3]: 6610 nM
TGI ([1]; read-out: pTGI (converted)): 2000 nM
GI50 (MDA-MB-231): 19.1 nM
CC50 (MDA-MB-231; [3]): 5370 nM
TGI (MDA-MB-231; read-out: pTGI (converted)): 1290 nM
GI50 [2]: 0.0537 nM
CC50 [2, 3]: 2000 nM
TGI ([2]; read-out: pTGI (converted)): 0.741 nM
GI50 (MDA-N): 0.776 nM
CC50 (MDA-N; [3]): 490 nM
TGI (MDA-N; read-out: pTGI (converted)): 8.91 nM
GI50 (BT-549): 1.82 nM
CC50 (BT-549; [3]): 4570 nM
TGI (BT-549; read-out: pTGI (converted)): 1700 nM
GI50 (T47D): 5.13 nM
CC50 (T47D; [3]): 7760 nM
TGI (T47D; read-out: pTGI (converted)): 1510 nM
GI50 (HL-60): 0.0347 nM
pIC50 (HL-60): 9.60
TGI (HL-60; read-out: pTGI (converted)): 182 nM
GI50 (SR): 0.12 nM
CC50 (SR; [3]): 6310 nM
TGI (SR; read-out: pTGI (converted)): 129 nM
GI50 (A549): 0.457 nM
CC50 (A549; [3]): 8130 nM
TGI (A549; read-out: pTGI (converted)): 2090 nM
GI50 (EKVX): 0.182 nM
CC50 (EKVX; [3]): 6610 nM
TGI (EKVX; read-out: pTGI (converted)): 550 nM
GI50 (HOP-92): 1.1 nM
CC50 (HOP-92; [3]): 3020 nM
TGI (HOP-92; read-out: pTGI (converted)): 32.4 nM
GI50 (NCI-H23): 0.363 nM
CC50 (NCI-H23; [3]): 1290 nM
TGI (NCI-H23; read-out: pTGI (converted)): 110 nM
GI50 (NCI-H322M): 26.9 nM
CC50 (NCI-H322M; [3]): 5010 nM
TGI (NCI-H322M; read-out: pTGI (converted)): 1290 nM
GI50 (NCI-H460): 0.159 nM
CC50 (NCI-H460; [3]): 2190 nM
TGI (NCI-H460; read-out: pTGI (converted)): 33.9 nM
GI50 (COLO 205): 1 nM
CC50 (COLO 205; [3]): 288 nM
TGI (COLO 205; read-out: pTGI (converted)): 1.58 nM
GI50 (HCC 2998): 30.2 nM
CC50 (HCC 2998; [3]): 4370 nM
TGI (HCC 2998; read-out: pTGI (converted)): 1910 nM
GI50 (HCT-116): 0.38 nM
CC50 (HCT-116; [3]): 1290 nM
TGI (HCT-116; read-out: pTGI (converted)): 191 nM
GI50 (HCT-15): 11 nM
CC50 (HCT-15; [3]): 692 nM
TGI (HCT-15; read-out: pTGI (converted)): 95.5 nM
GI50 (KM12): 0.407 nM
CC50 (KM12; [3]): 1100 nM
TGI (KM12; read-out: pTGI (converted)): 39.8 nM
GI50 (SW-620): 0.129 nM
CC50 (SW-620; [3]): 21.9 nM
TGI (SW-620; read-out: pTGI (converted)): 0.549 nM
GI50 (SF-268): 2.4 nM
CC50 (SF-268; [3]): 7410 nM
TGI (SF-268; read-out: pTGI (converted)): 851 nM
GI50 (SF-539): 0.1 nM
CC50 (SF-539; [3]): 182 nM
TGI (SF-539; read-out: pTGI (converted)): 4.47 nM
GI50 (SNB-19): 12.9 nM
CC50 (SNB-19; [3]): 2880 nM
TGI (SNB-19; read-out: pTGI (converted)): 331 nM
GI50 (SNB-75): 0.0417 nM
CC50 (SNB-75; [3]): 3020 nM
TGI (SNB-75; read-out: pTGI (converted)): 3.24 nM
GI50 (LOX IMVI): 0.251 nM
CC50 (LOX IMVI; [3]): 91.2 nM
TGI (LOX IMVI; read-out: pTGI (converted)): 2.29 nM
